According to ChEMBL document CHEMBL3596140, “Bisleuconothine A Induces Autophagosome Formation by Interfering with AKT-mTOR Signaling Pathway” (J Nat Prod, 2015):
The source made the active and inactive calls. No cut-off for these calls is given here.

Columns and labels:
A549 [1] = assay: Effect on morphological changes in lysosome puncta in human A549 cells at 6 uM after 6 hrs by immunofluorescence staining-based microscopic analysis relative to control; format: functional, cell-based
In short: (§1)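 A549 cells on chamber slides placed in serum-free medium for 1 h, then exposed for 6 h to 6 μM compound, 5 μM everolimus or 400 nM bafilomycin A1. Fixed in ice-cold methanol for 15 min at −20 °C and blocked. Stained for LC3B, LAMP2 and p62 with Alexa Fluor 488/546/647 secondaries, mounted with DAPI, and puncta assessed by fluorescence microscopy.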

A549 [2] = assay: Inhibition of AKT phosphorylation at Ser473 in human A549 cells at 6 uM after 3 to 6 hrs by Western blot analysis; format: cell-based
In short: (§2)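 A549 total lysates harvested 3, 6, 12 or 24 h after exposure to 6 μM compound or 5 μM everolimus. Western blot on PVDF with antibodies to phospho-mTOR Ser2448, phospho-AKT Thr308 and Ser473, phospho-p70S6K Thr389, phospho-PDK1 Ser241 and PRAS40 Thr246, alongside total proteins and β-actin.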

[3] = biological target: Serine/threonine-protein kinase mTOR (Homo sapiens) (UniProt P42345); assay: Inhibition of mTOR in human A549 cells assessed as downregulation of p70S6K phosphorylation at thr389 at 6 uM after 3 to 24 hrs by Western blot analysis; format: cell-based; in short: as §2
A549 [4] = assay: Effect on localization of lysosome puncta with LAMP2 in human A549 cells at 6 uM after 6 hrs by immunofluorescence staining-based microscopic analysis relative to control; format: functional, cell-based; in short: as §1
A549 [5] = assay: Inhibition of AKT in human A549 cells assessed as downregulation of PRAS40 phosphorylation at thr246 at 6 uM after 3 to 12 hrs by Western blot analysis; format: cell-based; in short: as §2
A549 [6] = assay: Effect on Puma protein expression in human A549 cells at 24 uM after 6 to 24 hrs by Western blot analysis; format: functional, cell-based
In short: (§3)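 Total lysates of A549 cells harvested at 0, 6, 12 and 24 h after exposure to 24 μM test agent or 100 nM vinblastine. Proteins resolved, transferred to PVDF and probed for Bcl-xL, Mcl-1, Bcl-2, Bax-1, Bid, PUMA, Bim, Bik and p53, with antibodies diluted in BlockAce and β-actin as loading reference.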

A549 [7] = assay: Effect on Bax-1 protein expression in human A549 cells at 24 uM after 6 to 24 hrs by Western blot analysis; format: functional, cell-based; in short: as §3
A549 [8] = assay: Effect on BimEL protein expression in human A549 cells at 24 uM after 6 to 24 hrs by Western blot analysis; format: functional, cell-based; in short: as §3
A549 [9] = assay: Induction of autophagic punctation in human A549 cells assessed as increase of puncta with p62 at 6 uM after 6 hrs by immunofluorescence staining-based microscopic analysis relative to control; format: functional, cell-based; in short: as §1
A549 [10] = assay: Effect on p53 protein expression in human A549 cells at 24 uM after 6 to 24 hrs by Western blot analysis; format: functional, cell-based; in short: as §3
A549 [11] = assay: Effect on Bid protein expression in human A549 cells at 24 uM after 6 to 24 hrs by Western blot analysis; format: functional, cell-based; in short: as §3
A549 [12] = assay: Induction of apoptosis in human A549 cells at 24 uM after 24 hrs by FITC-annexin V/propidium iodide staining-based flow cytometric analysis; format: functional, cell-based
In short: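 A549 cells (5 × 10^5 cells/dish) exposed to compound (24 μM, or 100 nM for vinblastine) for 24 h. Cells washed twice with PBS and stained with FITC–annexin V plus propidium iodide in FACS buffer with 0.3% BSA. Quadrant distribution read by flow cytometry against untreated cells.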

A549 [13] = assay: Cytotoxicity against human A549 cells assessed as induction of cell death at 24 uM after 48 hrs by microscopic analysis; format: functional, cell-based
A549 [14] = assay: Induction of reactive oxygen species generation in human A549 cells at 24 uM incubated in dark for 1 hr by H2DCFDA dye-based flow cytometric analysis; format: functional, cell-based
In short: (§4)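 A549 cells (4 × 10^5 cells/dish) preloaded with 20 μM H2DCFDA for 1 h, then exposed to compound (6 or 24 μM) for 1 h in the dark at 37 °C. H2O2 at 100 μM served as positive control. Cells washed, resuspended in FACS buffer with 0.3% BSA, and analysed by flow cytometry for intracellular DCF fluorescence intensity.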

A549 [15] = assay: Induction of autophagy in human A549 cells assessed as increase in LC3-2 expression at 6 uM by Western blot analysis; format: functional, cell-based; conditions: TDE = time-dependent effect
In short: (§5)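 A549 and MCF7 cells exposed to 6 μM compound, with everolimus 5 μM as autophagy positive control. Total lysates harvested at 0, 4, 8, 12 or 24 h. LC3-I and LC3-II (lipidated) levels assessed by Western blot with LC3B antibody.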

A549 [16] = assay: Effect on Bcl-XL protein expression in human A549 cells at 24 uM after 6 to 24 hrs by Western blot analysis; format: functional, cell-based; in short: as §3
A549 [17] = assay: Effect on Bik protein expression in human A549 cells at 24 uM after 6 to 24 hrs by Western blot analysis; format: functional, cell-based; in short: as §3
A549 [18] = assay: Prevention of autophagosome degradation in human A549 cells assessed as upregulation of p62 expression at 6 uM after 6 hrs by Western blot analysis; format: functional, cell-based
In short: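 A549 cells kept in serum-free medium for 1 h, then exposed to 6 μM compound or 5 μM everolimus, with or without bafilomycin A1 (400 nM), for 6 h. LC3 and p62 levels in lysates assessed by Western blot to follow autophagic flux.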

A549 [19] = assay: Induction of reactive oxygen species generation in human A549 cells at 6 uM incubated in dark for 1 hr by H2DCFDA dye-based flow cytometric analysis; format: functional, cell-based; in short: as §4
MCF7 = assay: Induction of autophagy in human MCF7 cells assessed as LC3 lipidation at 6 uM after 4 to 24 hrs by Western blot analysis; format: functional, cell-based; in short: as §5
A549 [20] = assay: Cytostatic activity against human A549 cells by MTT assay; format: functional, cell-based
In short: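 A549 cells in medium with 10% FBS and 1% penicillin–streptomycin, exposed to compound for 48 h. MTT (5 mg/mL stock) added at the end of exposure, then 3 h further incubation. Formazan dissolved in DMSO and read at 550 nm (reference 700 nm) as a measure of succinate dehydrogenase activity. IC50 taken from the concentration–response curve. Microscopy used for confirmation.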

[21] = biological target: T1, 3-phosphoinositide-dependent protein kinase 1 (Homo sapiens) (UniProt O15530); assay: Effect on PDK1 phosphorylation at Ser241 in human A549 cells at 6 uM after 3 to 24 hrs by Western blot analysis; format: cell-based; in short: as §2
T1 sequence (whole entry): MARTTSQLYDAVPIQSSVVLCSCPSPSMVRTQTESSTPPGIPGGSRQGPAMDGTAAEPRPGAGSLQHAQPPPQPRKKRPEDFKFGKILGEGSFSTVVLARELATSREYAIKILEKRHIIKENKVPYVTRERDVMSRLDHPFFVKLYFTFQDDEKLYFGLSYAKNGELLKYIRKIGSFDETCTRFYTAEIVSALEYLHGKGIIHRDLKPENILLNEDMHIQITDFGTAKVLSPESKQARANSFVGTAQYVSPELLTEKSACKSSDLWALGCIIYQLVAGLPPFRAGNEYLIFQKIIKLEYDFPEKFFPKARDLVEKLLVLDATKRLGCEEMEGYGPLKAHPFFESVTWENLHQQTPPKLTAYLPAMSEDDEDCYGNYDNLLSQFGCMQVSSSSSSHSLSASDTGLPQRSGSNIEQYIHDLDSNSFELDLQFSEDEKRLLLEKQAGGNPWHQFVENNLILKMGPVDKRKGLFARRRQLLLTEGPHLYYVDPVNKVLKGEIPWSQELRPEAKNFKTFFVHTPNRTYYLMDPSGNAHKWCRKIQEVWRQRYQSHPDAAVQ

[22] = biological target: Serine/threonine-protein kinase mTOR (Homo sapiens) (UniProt P42345); assay: Effect on mTOR phosphorylation at ser2448 in human A549 cells at 6 uM after 3 to 24 hrs by Western blot analysis; format: cell-based; in short: as §2
A549 [23] = assay: Inhibition of AKT phosphorylation at thr308 in human A549 cells at 6 uM after 3 to 24 hrs by Western blot analysis; format: cell-based; in short: as §2
A549 [24] = assay: Effect on Mcl-1 protein expression in human A549 cells at 24 uM after 6 to 24 hrs by Western blot analysis; format: functional, cell-based; in short: as §3
A549 [25] = assay: Effect on Bcl-2 protein expression in human A549 cells at 24 uM after 6 to 24 hrs by Western blot analysis; format: functional, cell-based; in short: as §3
A549 [26] = assay: Induction of autophagic punctation in human A549 cells assessed as increase of puncta with LC3 at 6 uM after 6 hrs by immunofluorescence staining-based microscopic analysis relative to control; format: functional, cell-based; in short: as §1
A549 [27] = assay: Induction of autophagy in human A549 cells assessed as increase in LC3-2 expression at 6 uM after 4 to 24 hrs by Western blot analysis

`CC[C@@]12CCCN3CCc4c(n(c5ccccc45)[C@H](c4ccc(O)c5c4N[C@@H]4CC[C@@]6(CC)CCCN7CC[C@@]54[C@H]76)C1)[C@H]32` [BISLEUCONOTHINE A] was tested, and the Activity (A549 [1]) was “Active”, the inhibition (A549 [2]) was “Active” and the inhibition [3] was “Active”. For the same compound, the Activity (A549 [4]) was “Active”, the inhibition (A549 [5]) was “Active” and the Activity (A549 [6]) was “inactive”. The Activity (A549 [7]) was “inactive”, the Activity (A549 [8]) was “inactive” and the Activity (A549 [9]) was “Active”. For the same compound, the Activity (A549 [10]) was “inactive”, the Activity (A549 [11]) was “inactive” and the Activity (A549 [12]) was “inactive”. The Activity (A549 [13]) was “Active”, the Activity (A549 [14]) was “Active” and the Activity (A549 [15]) was “tde”. The Activity (A549 [16]) was “inactive”, the Activity (A549 [17]) was “inactive” and the Activity (A549 [18]) was “Active”. For the same compound, the Activity (A549 [19]) was “inactive”, the Activity (MCF7) was “Active” and the Activity (A549 [20]) was “Dose-dependent effect”. The IC50 (A549 [20]) was 8 µM, the Activity [21] was “inactive” and the Activity [22] was “inactive”. For the same compound, the inhibition (A549 [23]) was “Active”, the Activity (A549 [24]) was “inactive” and the Activity (A549 [25]) was “inactive”. The Activity (A549 [26]) was “Active” and the Activity (A549 [27]) was “Active”.
